An excerpt weighted towards active compounds, which were near 5.8% of everything screened.
KDM4C inh – blocks human GASC-1 (KDM4C) demethylase activity | inhibition, % at 12.5 µM | GST-KDM4C 2-372, H3K9me3 peptide, LANCE TR-FRET | Q9H3R0 | 0.15% of 96,000 active;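 active means mean replicate inhibition above about 25%, with at least 55% of replicates also reaching it, limit read from the data, passing the limit was not always enough; inconclusive means only one of those two conditions met; inactive means neither condition met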
Target sequence (Q9H3R0 2-372 limits assumed): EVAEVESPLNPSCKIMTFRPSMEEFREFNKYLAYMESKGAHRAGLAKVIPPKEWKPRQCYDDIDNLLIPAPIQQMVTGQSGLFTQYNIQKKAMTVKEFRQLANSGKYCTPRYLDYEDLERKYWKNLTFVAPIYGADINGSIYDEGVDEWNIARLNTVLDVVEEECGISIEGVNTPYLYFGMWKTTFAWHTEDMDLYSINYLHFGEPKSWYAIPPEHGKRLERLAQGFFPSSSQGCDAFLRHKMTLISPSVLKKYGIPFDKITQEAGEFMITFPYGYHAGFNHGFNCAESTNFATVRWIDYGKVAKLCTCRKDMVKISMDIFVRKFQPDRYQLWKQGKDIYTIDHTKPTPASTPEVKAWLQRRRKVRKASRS
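Test system – GST-tagged GASC-1 (JMJD2C) catalytic fragment, aa 2-372 · Medium – HEPES buffer, pH 7.5, plus ascorbate · Reagent – H3K9me3 peptide with Fe(II)/2OG · Compound – one test concentration per compound · Timing – 30 min reaction, 60 min detection, RT · Technique – TR-FRET with Eu antibody and ULight streptavidin, EDTA stop · Read-out basis – inhibition from TR-FRET ratio decrease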
Pf Dd2 growth – P. falciparum Dd2 growth inhibition; 2.3% of 94,000 active; activity change, % at 10 µM; SYBR Green, 72 h; active compounds read low; in the data active means activity change below about -80%; inconclusive means no clear call, values can overlap the other calls
T cruzi growth-1 – inhibitors of T. cruzi proliferation; T. cruzi beta-gal in NIH3T3, GalScreen luminescence, 90 h; inhibition, % at 8.34 µM; 5.9% of 77,000 active;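 active means mean inhibition above about 93%, with at least 55% of replicates each passing it, limit read from the data, passing the limit was not always enough; inconclusive means only one of those two conditions holds; inactive means neither condition holds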
IDH1 mut inh – IDH1 R132H (human) inhibition; AID 624101; 0.18% of 70,000 active; IDH1 R132H reductase, diaphorase/resazurin fluorescence, 60 min; inhibition, % at 10 µM; in the data active means inhibition above about 34%; inconclusive means no clear call, values can overlap the other calls; inactive means below about 11%
Target sequence (O75874 whole entry R132H): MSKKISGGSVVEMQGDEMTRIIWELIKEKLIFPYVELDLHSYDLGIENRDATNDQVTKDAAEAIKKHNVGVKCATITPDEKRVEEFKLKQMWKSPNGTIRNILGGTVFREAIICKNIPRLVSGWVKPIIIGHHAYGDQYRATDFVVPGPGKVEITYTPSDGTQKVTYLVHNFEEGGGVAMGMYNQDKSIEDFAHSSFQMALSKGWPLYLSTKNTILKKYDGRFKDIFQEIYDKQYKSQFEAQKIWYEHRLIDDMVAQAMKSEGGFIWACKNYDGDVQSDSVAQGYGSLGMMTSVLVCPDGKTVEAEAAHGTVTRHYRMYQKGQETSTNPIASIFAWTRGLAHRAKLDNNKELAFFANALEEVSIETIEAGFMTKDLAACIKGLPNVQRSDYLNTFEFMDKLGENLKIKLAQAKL
T cruzi growth-2 – inhibitors of T. cruzi proliferation; 72% of 5,600 active; T. cruzi beta-gal in NIH3T3, GalScreen luminescence, 90 h; shares compounds with T cruzi growth-1; inhibition, % at 8.35 µM;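 active means mean replicate inhibition above about 95% and at least 55% of replicates individually reaching it, limit read from the data; inconclusive means only one of the two criteria is met; inactive means neither criterion is met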
T cruzi growth-3 – Trypanosoma cruzi proliferation inhibition | T. cruzi beta-gal in NIH3T3, GalScreen luminescence, 90 h | 21% of 5,600 active | AID 651740 | inhibition, % at 2.09 µM | shares compounds with T cruzi growth-1;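 active means mean inhibition above about 95%, with at least 55% of replicates also reaching it, limit read from the data; inconclusive means meets just one of the two conditions; inactive means meets neither condition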
3T3 cytotox – NIH/3T3 (mouse) viability loss. shares compounds with T cruzi growth-1. NIH/3T3 viability, CellTiter-Glo ATP luminescence, 90 h. cytotoxicity (signal decrease), % at 8.35 µM. 14% of 5,600 active. AID 651742;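 active means mean signal decrease across replicates above about 35% based on untreated-well scatter, with enough replicates individually passing, limit read from the data; inconclusive means no rule stated though some were filed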
3T3 cytotox 2 – kills mouse NIH/3T3 fibroblasts; shares compounds with T cruzi growth-1; NIH/3T3 viability, CellTiter-Glo ATP luminescence, 90 h; inhibition, % at 24.9 µM; 56% of 5,600 active;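 active means mean loss of cell viability signal at or above a set limit, and enough replicates individually reaching it; inconclusive means meets only the mean limit or only the replicate share; inactive means meets neither condition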
Of the large screens only hits and unclear results are named; the others gave an inactive call (follow-up assays come after a bar, where shown).

CS(=O)(=O)Nc1ccc2c(c1)[C@H]1C[C@H](CC(=O)NCc3ccncc3)O[C@@H](CO)[C@H]1O2	T cruzi growth-1 102 | T cruzi growth-2 inactive | T cruzi growth-3 inactive | 3T3 cytotox inactive | 3T3 cytotox 2 inactive
COc1ccc(CNC2C3CC4CC(C3)CC2C4)c(OC)c1C (configuration not stated)	none (no result: KDM4C inh, Pf Dd2 growth, T cruzi growth-1)
Cc1noc(C)c1S(=O)(=O)N(C)C[C@H]1OCCCC[C@H](C)Oc2ccc(NC(=O)Nc3ccc(C(F)(F)F)cc3)cc2C(=O)N([C@H](C)CO)C[C@H]1C	none (no result: IDH1 mut inh)
CO[C@@H](CN(C)C(=O)Nc1ccc(Cl)cc1)[C@@H](C)CN(Cc1ccccc1Cl)[C@@H](C)CO	T cruzi growth-1 109 | T cruzi growth-2 102 | T cruzi growth-3 inactive | 3T3 cytotox 39 | 3T3 cytotox 2 54
C[C@H](CO)N1C[C@H](C)[C@@H](CN(C)S(=O)(=O)c2ccccc2F)Oc2cc(-c3ccccc3)ccc2S1(=O)=O	none
OC[C@@H]1[C@H](c2ccc(-c3ccc(F)cc3)cc2)[C@@H]2CN(CCC(F)(F)F)CCCCN12	T cruzi growth-1 inconclusive (no result: IDH1 mut inh) | T cruzi growth-2 105 | T cruzi growth-3 inactive | 3T3 cytotox 40 | 3T3 cytotox 2 105
O=S(=O)(Nc1ncccn1)c1ccc(NS(=O)(=O)c2cc(Cl)ccc2Cl)cc1	none (no result: KDM4C inh, Pf Dd2 growth, T cruzi growth-1)
C[C@@H]1CN([C@H](C)CO)C(=O)c2c(c3ccccc3n2C)-c2ccccc2CO[C@H]1CN(C)C	T cruzi growth-1 106 | T cruzi growth-2 inactive | T cruzi growth-3 inactive | 3T3 cytotox inactive | 3T3 cytotox 2 inactive
COC(=O)c1cc(O)cc(O)c1C(=O)c1c(O)c(Cl)c(C)c(Cl)c1OC	none (no result: KDM4C inh, Pf Dd2 growth, T cruzi growth-1)
C/C=C/c1ccc2c(c1)O[C@@H](CN(C)Cc1ccccc1F)[C@H](C)CN([C@H](C)CO)S2(=O)=O	T cruzi growth-1 114 | T cruzi growth-2 98 | T cruzi growth-3 inactive | 3T3 cytotox 51 | 3T3 cytotox 2 102
Cc1ccc(S(=O)(=O)Nc2ccc3c(c2)C(=O)N([C@@H](C)CO)C[C@@H](C)[C@H](CN(C)S(=O)(=O)c2ccc(C)cc2)OCCCC[C@H](C)O3)cc1	T cruzi growth-1 inconclusive (no result: IDH1 mut inh) | T cruzi growth-2 106 | T cruzi growth-3 inactive | 3T3 cytotox inactive | 3T3 cytotox 2 58
COC(=O)CNC(=O)c1cn(-c2ccccc2)nc1-c1cc2ccccc2oc1=O	none (no result: KDM4C inh, Pf Dd2 growth, T cruzi growth-1)
CC(C)(O)C#Cc1ccc([C@@H]2[C@@H](CO)N3CCCCN(C(=O)c4cccc(F)c4)C[C@@H]23)cc1	T cruzi growth-1 113 (no result: IDH1 mut inh) | T cruzi growth-2 inactive | T cruzi growth-3 inactive | 3T3 cytotox inactive | 3T3 cytotox 2 inactive
COc1cc2c(cc1OC)N1C(=O)C[C@]34C=CCN5CC[C@@H]2[C@@H](CC3)[C@]514	none (no result: KDM4C inh, Pf Dd2 growth, T cruzi growth-1)
OC[C@@H]1[C@@H](c2ccc(/C=C/c3ccccc3)cc2)[C@@H]2CN(Cc3ccncc3)CCCCN12	T cruzi growth-1 inconclusive (no result: IDH1 mut inh) | T cruzi growth-2 99 | T cruzi growth-3 inactive | 3T3 cytotox inactive | 3T3 cytotox 2 106
Cc1ccc(S(=O)(=O)Nc2ccc3c(c2)C(=O)N([C@H](C)CO)C[C@@H](C)[C@H](CN(C)Cc2ccc(C(F)(F)F)cc2)OCCCC[C@@H](C)O3)cc1	none (no result: T cruzi growth-1, IDH1 mut inh)
O=C(C[C@@H]1CC[C@@H]2[C@H](COC[C@H](O)CN2C(=O)c2ccncc2)O1)NC1CCC1	T cruzi growth-1 108 (no result: IDH1 mut inh) | T cruzi growth-2 inactive | T cruzi growth-3 inactive | 3T3 cytotox inactive | 3T3 cytotox 2 inactive
CC(C)(C)SCCNc1nc(Sc2ccc(Cl)cc2)nc(N2CCSCC2)n1	none (no result: KDM4C inh, Pf Dd2 growth, T cruzi growth-1)
Cc1ccc(-c2ccc([C@H]3[C@H](CO)N4CCCCN(C(=O)Nc5cccc(F)c5)C[C@@H]34)cc2)cc1	T cruzi growth-1 105.7 (no result: IDH1 mut inh) | T cruzi growth-2 99.5 | T cruzi growth-3 inconclusive | 3T3 cytotox 118.0 | 3T3 cytotox 2 105.3
Cc1ccccc1-c1ccc([C@@H]2[C@H]3CN(C(=O)Nc4ccccc4)CCCCN3[C@H]2CO)cc1	T cruzi growth-1 104 (no result: IDH1 mut inh) | T cruzi growth-2 104 | T cruzi growth-3 inactive | 3T3 cytotox inactive | 3T3 cytotox 2 105
C[C@@H]1CCCCO[C@@H](CN(C)C(=O)Nc2cccc3ccccc23)[C@@H](C)CN([C@@H](C)CO)C(=O)c2cc(N(C)C)ccc2O1	none
C[C@H](CO)N1C[C@H](C)[C@H](CN(C)Cc2ccc(C(=O)Nc3ccccc3N)cc2)Oc2c(NC(=O)Nc3ccc(C(F)(F)F)cc3)cccc2C1=O	none (no result: IDH1 mut inh)
CS(=O)(=O)Nc1ccc2c(c1)[C@@H]1C[C@@H](CC(=O)NCc3ccncc3)O[C@H](CO)[C@@H]1O2	T cruzi growth-1 117 | T cruzi growth-2 inactive | T cruzi growth-3 inactive | 3T3 cytotox inactive | 3T3 cytotox 2 inactive
C[C@H]1CN([C@@H](C)CO)C(=O)c2c(c3ccccc3n2C)-c2ccccc2CO[C@@H]1CN(C)C	none
O=C(c1ccc(F)cc1)N1CC[C@@H]2[C@@H](CO)Nc3ccc(-c4ccccc4F)cc3[C@@H]21	T cruzi growth-1 110 (no result: IDH1 mut inh) | T cruzi growth-2 104 | T cruzi growth-3 inactive | 3T3 cytotox inactive | 3T3 cytotox 2 71
C[C@@H]1CCCCO[C@H](CN(C)Cc2ccc(C(F)(F)F)cc2)[C@H](C)CN([C@H](C)CO)C(=O)c2cc(NC(=O)Nc3ccccc3)ccc2O1	T cruzi growth-1 inconclusive | T cruzi growth-2 95.7 | T cruzi growth-3 120.1 | 3T3 cytotox inactive | 3T3 cytotox 2 inactive
Cc1cccc(S(=O)(=O)N(C)C[C@@H]2OCc3ccccc3-c3c(n(C)c4ccccc34)C(=O)N([C@H](C)CO)C[C@@H]2C)c1	Pf Dd2 growth -86, T cruzi growth-1 inconclusive (no result: IDH1 mut inh) | T cruzi growth-2 99 | T cruzi growth-3 106 | 3T3 cytotox inactive | 3T3 cytotox 2 78
C[C@@H]1CN([C@H](C)CO)C(=O)c2cc(NC(=O)NC3CCCCC3)ccc2O[C@@H](C)CCCCO[C@@H]1CN(C)Cc1ccccc1	T cruzi growth-1 113 | T cruzi growth-2 108 | T cruzi growth-3 inactive | 3T3 cytotox inactive | 3T3 cytotox 2 31
Fc1ccc(-c2ccc(C3[C@@H]4CN(Cc5cccc(F)c5)C[C@H]3N4)cc2)cc1 (some centres not stated)	none (no result: T cruzi growth-1, IDH1 mut inh)
O=C(CSc1nnc(-c2cccc([N+](=O)[O-])c2)n1-c1ccccc1)Nc1ccc(F)cc1	none (no result: KDM4C inh, Pf Dd2 growth, T cruzi growth-1)
COCC1OC(OC(C)(C)C2CCC3(C)C=C(C4CCC5C4(C)CC(O)C4OC(C(C)(C)OC6OC(CO)C(O)C(O)C6NC(C)=O)CCC45C)CCC3O2)C(NC(C)=O)C(O)C1O (configuration not stated)	none (no result: KDM4C inh, Pf Dd2 growth, T cruzi growth-1)
Cc1ccc(S(=O)(=O)Nc2ccc3c(c2)C(=O)N([C@@H](C)CO)C[C@H](C)[C@H](CN(C)Cc2ccc4c(c2)OCO4)OCCCC[C@@H](C)O3)cc1	none (no result: IDH1 mut inh)
COc1ccc(C(=O)O[C@H]2CC(C)=CC[C@]3(C)[C@@H]2[C@](O)(C(C)C)C[C@@H]3O)cc1	none (no result: KDM4C inh, Pf Dd2 growth, T cruzi growth-1)
